In ChEMBL document CHEMBL2163316, “Discovery of (S)-6-(3-cyclopentyl-2-(4-(trifluoromethyl)-1H-imidazol-1-yl)propanamido)nicotinic acid as a hepatoselective glucokinase activator clinical candidate for treating type 2 diabetes mellitus” (J Med Chem, 2012):
In brackets after ≈: the same amount, converted by molar mass.

Tests used:
[1] = Volume of distribution at steady state in dog at 1 mg/kg, iv; format: ADME, organism-based, Canis lupus familiaris; parameters: dose 1 mg/kg, route intravenous; settings: in vivo, read-out: Vdss
Method in brief: (§1)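 Pharmacokinetic parameters are the geometric mean of n = 2 animals per group unless otherwise noted.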

Rattus norvegicus [2] = assay: fCmax in rat at 1 mg/kg, iv; format: ADME, organism-based; parameters: dose 1 mg/kg, route intravenous; settings: in vivo
[3] = Volume of distribution at steady state in monkey at 0.5 mg/kg, iv; format: ADME, organism-based, Macaca mulatta; parameters: dose 0.5 mg/kg, route intravenous; settings: rhesus monkey, in vivo, read-out: Vdss; method in brief: as §1
Canis familiaris [4] = assay: fAUC (0 to 24 hrs) in dog at 5 mg/kg, po; format: ADME, organism-based, Canis lupus familiaris; parameters: dose 5 mg/kg, route oral; settings: in vivo
[5] = Oral bioavailability in dog at 5 mg/kg; format: ADME, organism-based, Canis lupus familiaris; settings: in vivo
[6] = Ratio of free drug uptake in liver to plasma of dog at 50 mg/kg, po administered for 4 days measured 4 hrs post last dosing; format: ADME, organism-based, Canis lupus familiaris; parameters: dose 50 mg/kg, route oral
Method in brief: (§2)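 Oral repeat dosing: rats for 28 days, dogs for 4 days. Plasma, liver, pancreas and brain were sampled at 4 h postdose on the last day. Ratios use free drug concentrations, converted with unbound fractions from equilibrium dialysis (plasma at 50 μM, tissues at 1 μM). BLQ = below limit of quantification.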

Rhesus monkey [7] = assay: fAUC (0 to 24 hrs) in monkey at 3 mg/kg, po; format: ADME, organism-based, Macaca mulatta; parameters: dose 3 mg/kg, route oral; settings: in vivo
[8] = Fraction absorbed in portal vein cannulated rat at 5 mg/kg, po; settings: in vivo, read-out: Fabs
[9] = Drug excretion in rat bile; format: ADME, tissue-based; settings: read-out: Drug excretion
Rhesus monkey [10] = assay: fCmax in monkey at 0.5 mg/kg, iv; format: ADME, organism-based, Macaca mulatta; parameters: dose 0.5 mg/kg, route intravenous; settings: in vivo
Canis familiaris [11] = assay: fCmax in dog at 5 mg/kg, po; format: ADME, organism-based, Canis lupus familiaris; parameters: dose 5 mg/kg, route oral; settings: in vivo
[12] = Oral bioavailability in rat at 5 mg/kg; format: ADME, organism-based; settings: in vivo; method in brief: as §1
[13] = Ratio of free drug uptake in pancreas to plasma of dog at 50 mg/kg, po administered for 4 days measured 4 hrs post last dosing; format: ADME, organism-based, Canis lupus familiaris; parameters: dose 50 mg/kg, route oral; method in brief: as §2
[14] = Volume of distribution at steady state in rat at 1 mg/kg, iv; format: ADME, organism-based; parameters: dose 1 mg/kg, route intravenous; settings: in vivo, read-out: Vdss; method in brief: as §1
[15] = Ratio of free drug uptake in brain to plasma of Wistar rat at 100 mg/kg, po administered for 28 days measured 4 hrs post last dosing; format: ADME, organism-based; parameters: dose 100 mg/kg, route oral; settings: BLD = below limit of detection; method in brief: as §2
Canis familiaris [16] = assay: fCmax in dog at 1 mg/kg, iv; format: ADME, organism-based, Canis lupus familiaris; parameters: dose 1 mg/kg, route intravenous; settings: in vivo
Rhesus monkey [17] = assay: fAUC (0 to 24 hrs) in monkey at 0.5 mg/kg, iv; format: ADME, organism-based, Macaca mulatta; parameters: dose 0.5 mg/kg, route intravenous; settings: in vivo
Rattus norvegicus [18] = assay: fAUC (0 to 24 hrs) in rat at 1 mg/kg, iv; format: ADME, organism-based; parameters: dose 1 mg/kg, route intravenous; settings: in vivo
[19] = Renal excretion in rat; format: ADME, organism-based, Kidney; settings: urine, read-out: Drug excretion
[20] = Thermodynamic solubility of the compound at pH 6.5; format: physicochemical; settings: buffer, read-out: Therm_solubility
[21] = Ratio of free drug uptake in liver to plasma of Wistar rat at 100 mg/kg, po administered for 28 days measured 4 hrs post last dosing; format: ADME, organism-based; parameters: dose 100 mg/kg, route oral; method in brief: as §2
[22] = Ratio of free drug uptake in brain to plasma of dog at 50 mg/kg, po administered for 4 days measured 4 hrs post last dosing; format: ADME, organism-based, Canis lupus familiaris; parameters: dose 50 mg/kg, route oral; settings: read-out: BPR; method in brief: as §2
[23] = Kinetic solubility of the compound; format: physicochemical; settings: read-out: Kinetic_solubility
Rhesus monkey [24] = assay: fCmax in monkey at 3 mg/kg, po; format: ADME, organism-based, Macaca mulatta; parameters: dose 3 mg/kg, route oral; settings: in vivo
[25] = Ratio of free drug uptake in pancreas to plasma of Wistar rat at 100 mg/kg, po administered for 28 days measured 4 hrs post last dosing; format: ADME, organism-based; parameters: dose 100 mg/kg, route oral; method in brief: as §2
[26] = Oral bioavailability in monkey at 3 mg/kg; format: ADME, organism-based, Macaca mulatta; settings: rhesus monkey, in vivo; method in brief: as §1
Rattus norvegicus [27] = assay: fAUC (0 to 24 hrs) in rat at 5 mg/kg, po; format: ADME, organism-based; parameters: dose 5 mg/kg, route oral; settings: in vivo
Canis familiaris [28] = assay: fAUC (0 to 24 hrs) in dog at 1 mg/kg, iv; format: ADME, organism-based, Canis lupus familiaris; parameters: dose 1 mg/kg, route intravenous; settings: in vivo
Rattus norvegicus [29] = assay: fCmax in rat at 5 mg/kg, po; format: ADME, organism-based; parameters: dose 5 mg/kg, route oral; settings: in vivo

Vd [1]: 1.6 L/kg
fCmax (Rattus norvegicus [2]): 176 ng/mL
Vd [3]: 0.7 L/kg
fAUC (Canis familiaris [4]): 72.6 ng·h/mL
bioavailability [5]: 18%
Kp uu at 4 h [6]: 14.5
fAUC (Rhesus monkey [7]): 94.7 ng·h/mL
Fa [8]: 53%
dose excreted [9]: 62%
fCmax (Rhesus monkey [10]): 219 ng/mL
fCmax (Canis familiaris [11]): 23.3 ng/mL
bioavailability [12]: 18%
Kp uu at 4 h [13]: 0.25
Vd [14]: 2 L/kg
BPR [15]: BLD
fCmax (Canis familiaris [16]): 479 ng/mL
fAUC (Rhesus monkey [17]): 46.2 ng·h/mL
fAUC (Rattus norvegicus [18]): 34.7 ng·h/mL
dose excreted [19]: 11%
solubility thermodynamic [20]: 4200 µg/mL (≈ 10.6 mM)
Kp uu at 4 h [21]: 10.5
Kp uu at 4 h [22]: 0.009
solubility kinetic [23]: 524 µM (≈ 208 µg/mL)
fCmax (Rhesus monkey [24]): 13.6 ng/mL
Kp uu at 4 h [25]: 0.14
bioavailability [26]: 35%
fAUC (Rattus norvegicus [27]): 30.3 ng·h/mL
fAUC (Canis familiaris [28]): 79.1 ng·h/mL
fCmax (Rattus norvegicus [29]): 5.4 ng/mL
Structure (SMILES): O=C(O)c1ccc(NC(=O)[C@H](CC2CCCC2)n2cnc(C(F)(F)F)c2)nc1 [PF-04991532]
